Measurements published in PMC9670014 (SLAS discovery : advancing life sciences R & D, 2022).

Target: T1, NR2F6 (Mus musculus, UniProt P43136)
T1 sequence (P43136 1-390): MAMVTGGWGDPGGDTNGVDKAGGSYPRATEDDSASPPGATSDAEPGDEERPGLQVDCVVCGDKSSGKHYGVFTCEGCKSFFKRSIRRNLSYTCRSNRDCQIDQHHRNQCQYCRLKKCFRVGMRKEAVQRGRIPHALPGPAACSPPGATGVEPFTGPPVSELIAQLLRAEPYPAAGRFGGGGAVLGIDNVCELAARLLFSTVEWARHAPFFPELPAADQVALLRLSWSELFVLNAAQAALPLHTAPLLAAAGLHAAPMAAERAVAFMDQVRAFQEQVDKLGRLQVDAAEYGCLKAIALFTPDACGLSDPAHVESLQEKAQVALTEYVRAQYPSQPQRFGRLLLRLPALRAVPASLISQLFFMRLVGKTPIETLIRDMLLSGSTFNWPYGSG
Assay: NR2F6/Il17a luciferase assay in transiently transfected HEK293 cells
Format: cell-based
Conditions: Maxcyte transfected HEK293 cells, 384-well format, Troglitazone 62.5uM
Summary of the method: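 HEK293 cells grown in DMEM with 10% heat-inactivated FBS and 1% penicillin-streptomycin, harvested at 70% confluency, and resuspended in electroporation buffer at 1×10^8 cells/mL. Il17a::luc plus NR2F6 or empty vector was electroporated with DNA amount titrated, then recovered 5 h at 37 °C. Luciferase was read with positive control versus untreated samples.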

Cc1c(C)c2c(c(C)c1O)CCC(C)(COc1ccc(CC3SC(=O)NC3=O)cc1)O2 (stereo not shown) [Troglitazone]
NR2F6's repressive transcriptional response (Il17a luciferase signal): further enhanced
